Experimental data taken from article PMC4312721 (Biochimica et biophysica acta, 2014).
Where two headings read alike, the source gives them in different places.

Legend:
recombinant PLD2 [1] = target: T1, recombinant PLD2 (Homo sapiens, UniProt O14939); test: Enzyme inhibition kinetics with purified recombinant PLD2; format: biochemical; conditions: 300 nM inhibitor; for Effect on Km / Effect on Vmax / Type of inhibition (Lineweaver Burk plot): increasing PC
Method in brief: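 Purified full-length PLD2 was expressed in Sf21 insect cells with a baculovirus system and enriched on TALON matrix. Two assay formats were used. In one, increasing enzyme amounts, untreated or with 300 nM inhibitor, were run with fixed PC at 3.5 mM. In the other, fixed enzyme, ± 300 nM inhibitor, was run with increasing PC. [3H]-phosphatidylbutanol co-migrating with PBut standards was measured by scintillation counting. Data were plotted as Michaelis-Menten and Lineweaver-Burk plots.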

PLD2 mutants [2] = target: PLD2 mutants (Homo sapiens, UniProt O14939, S757A); test: Lipase activity of PLD2 mutants overexpressed in COS7 cells; format: biochemical; conditions: 300 nM
PLD2 mutants (Homo sapiens, UniProt O14939, S757A), sequence (O14939 whole entry S757A): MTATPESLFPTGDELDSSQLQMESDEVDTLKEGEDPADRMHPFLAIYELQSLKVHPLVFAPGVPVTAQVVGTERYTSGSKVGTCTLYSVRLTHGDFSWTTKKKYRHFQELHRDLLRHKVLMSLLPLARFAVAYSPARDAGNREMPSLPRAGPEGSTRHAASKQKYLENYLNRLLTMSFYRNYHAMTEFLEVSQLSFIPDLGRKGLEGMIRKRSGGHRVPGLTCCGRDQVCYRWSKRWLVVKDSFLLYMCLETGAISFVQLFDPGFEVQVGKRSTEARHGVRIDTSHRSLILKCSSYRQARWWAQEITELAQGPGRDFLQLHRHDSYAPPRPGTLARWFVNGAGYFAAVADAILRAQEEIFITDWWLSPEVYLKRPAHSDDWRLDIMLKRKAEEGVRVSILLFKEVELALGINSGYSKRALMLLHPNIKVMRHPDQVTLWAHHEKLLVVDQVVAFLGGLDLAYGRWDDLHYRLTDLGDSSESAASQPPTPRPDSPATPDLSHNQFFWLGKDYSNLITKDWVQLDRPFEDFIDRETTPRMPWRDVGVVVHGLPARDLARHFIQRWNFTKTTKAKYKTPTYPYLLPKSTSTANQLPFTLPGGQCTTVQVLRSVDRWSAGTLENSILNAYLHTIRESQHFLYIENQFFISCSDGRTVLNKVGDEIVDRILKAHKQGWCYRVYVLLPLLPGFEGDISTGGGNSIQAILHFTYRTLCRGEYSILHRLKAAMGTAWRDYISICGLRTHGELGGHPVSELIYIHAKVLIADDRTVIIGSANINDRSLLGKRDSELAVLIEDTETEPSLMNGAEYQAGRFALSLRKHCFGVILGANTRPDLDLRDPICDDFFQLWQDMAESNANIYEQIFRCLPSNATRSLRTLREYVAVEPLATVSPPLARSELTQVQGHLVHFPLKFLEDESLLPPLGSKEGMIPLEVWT
Method in brief: (§1)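 COS-7 cells in DMEM/10% FBS were transfected at 60% confluence with 1–6 μg plasmid (PLD2 mutants) using Lipofectamine/Plus, with 3 h exposure and 48 h expression. Lysates were treated with 300 nM test compound for 25 min. The lipase assay ran 20 min at 30 °C with shaking and was stopped with ice-cold chloroform/methanol (1:2). Lipids were separated by TLC, and [3H]-phosphatidylbutanol was quantified by scintillation counting.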

PLD2 mutants [3] = test: as above; format: biochemical
Method in brief: as §1

PLD = conditions: cited from earlier work
recombinant PLD2 [4] = target: T1, recombinant PLD2; test: Lipase assay of recombinant PLD2 with increasing concentrations of PIP2; format: biochemical; conditions: 300 nM inhibitor, fixed PC8
Method in brief: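 Baculovirus-expressed, TALON-enriched full-length PLD2 was left untreated or treated with 300 nM inhibitor. It was then run in the lipase assay with increasing PIP2 concentrations and a fixed concentration of PC8 substrate. Activity was read as radiolabelled phosphatidylbutanol, co-migrating with PBut standards, by scintillation counting.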

PLD1 [5] = target: T2, PLD1 (Homo sapiens, UniProt Q13393); conditions: inhibiting PLD1 in the tumor microenvironment ref Chen, Hongu et al. 2012; cited from earlier work
T2 sequence (Q13393 1-1074): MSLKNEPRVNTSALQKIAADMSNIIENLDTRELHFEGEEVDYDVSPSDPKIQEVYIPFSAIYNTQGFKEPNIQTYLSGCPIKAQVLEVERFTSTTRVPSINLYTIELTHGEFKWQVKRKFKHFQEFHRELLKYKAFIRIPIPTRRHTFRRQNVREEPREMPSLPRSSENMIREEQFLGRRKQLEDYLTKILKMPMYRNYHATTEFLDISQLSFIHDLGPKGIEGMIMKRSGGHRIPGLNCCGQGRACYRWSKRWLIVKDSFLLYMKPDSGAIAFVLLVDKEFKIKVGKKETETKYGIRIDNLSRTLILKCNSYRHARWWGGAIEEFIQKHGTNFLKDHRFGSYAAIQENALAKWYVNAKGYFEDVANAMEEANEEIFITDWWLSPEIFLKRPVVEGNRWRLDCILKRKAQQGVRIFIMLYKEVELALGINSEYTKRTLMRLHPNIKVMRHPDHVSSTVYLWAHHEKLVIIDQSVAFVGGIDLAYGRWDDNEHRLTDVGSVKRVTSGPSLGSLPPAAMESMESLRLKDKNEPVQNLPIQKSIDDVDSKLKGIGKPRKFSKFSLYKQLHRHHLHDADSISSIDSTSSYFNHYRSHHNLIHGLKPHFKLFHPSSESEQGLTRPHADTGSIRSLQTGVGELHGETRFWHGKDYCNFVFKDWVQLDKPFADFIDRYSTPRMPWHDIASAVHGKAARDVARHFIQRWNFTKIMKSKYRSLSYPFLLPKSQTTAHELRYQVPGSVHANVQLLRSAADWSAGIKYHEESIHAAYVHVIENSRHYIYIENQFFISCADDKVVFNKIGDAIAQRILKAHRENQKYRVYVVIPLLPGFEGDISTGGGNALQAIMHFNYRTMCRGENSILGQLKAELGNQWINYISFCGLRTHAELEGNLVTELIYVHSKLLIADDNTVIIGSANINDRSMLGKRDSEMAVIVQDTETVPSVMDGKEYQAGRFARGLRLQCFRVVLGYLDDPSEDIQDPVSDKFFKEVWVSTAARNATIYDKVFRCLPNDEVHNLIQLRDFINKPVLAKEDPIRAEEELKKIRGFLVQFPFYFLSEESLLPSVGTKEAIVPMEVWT

[6] = in vivo ref Monovich, Mugrage et al. 2007; cited from earlier work
PLD1 [7] = target: T2, PLD1; test: Phospholipase; format: biochemical
[8] = tested on: breast cancer cells (MDA-MB-231); test: Cell invasion assay; format: cell-based; conditions: 300 nM, 700 nM; not in cells overexpressing resistant PLD2 mutants
Method in brief: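 PLD2 mutant constructs were overexpressed by transfection. After transfection, cells were harvested and treated with the test compound at 300 or 700 nM for 20 min. Invasion was then run in Matrigel inserts.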

PLD2 = conditions: xenograft mice models ref Henkels, Boivin et al. 2013; cited from earlier work
[9] = ref Lewis JA et al, Bioorg Med Chem Lett, 2009

T1 sequence (O14939 whole entry, species assumed): as the sequence (O14939 whole entry S757A) above, with A757S counted along it

SMILES: O=C(NCCN1CCC(n2c(=O)[nH]c3ccccc32)CC1)c1cc2cc(F)ccc2[nH]1 [FIPI, N-[2-[4-(2,3-dihydro-2-oxo-1H-benzimidazol-1-yl)-1-piperidinyl]ethyl]-5-fluoro-1H-indole-2-carboxamide]
- Competition by increasing enzyme or substrate (recombinant PLD2 [1]): not totally competed off
- Effect on Km (recombinant PLD2 [1]): increase the Km
- Effect on Vmax (recombinant PLD2 [1]): decreasing the Vmax
- Type of inhibition (Lineweaver Burk plot) (recombinant PLD2 [1]): mixed-type inhibition
- Inhibition of PLD2-S757A lipase activity (PLD2 mutants [2]): resistant
- Inhibition of lipase activity of the battery of PLD2 mutants (PLD2 mutants [3]; 300 nM): inhibited most of the mutants
- Isoform specificity (PLD; ref Su W et al, Mol Pharmacol, 2009): Dual (PLD1 and PLD2) inhibitor
- PLD2 inhibition with increasing concentrations of PIP2 (recombinant PLD2 [4]): FIPI inhibited the enzyme
- Metastasis and angiogenesis (PLD1 [5]): dampens metastasis and angiogenesis
- bioavailability [6]: 18%
- half-life in vivo [6]: 5.5 h
- IC50 (PLD1 [7]): 0.03 µM

SMILES: CC(CN1CCC(n2c(=O)[nH]c3cc(Cl)ccc32)CC1)NC(=O)c1ccc2ccccc2c1 (stereo not shown) [NBOD, N-[2-[4-(5-chloro-2,3-dihydro-2-oxo-1H-benzimidazol-1-yl)-1-piperidinyl]-1-methylethyl]-2-naphthalenecarboxamide]
- Isoform specificity (PLD; [9]): PLD1 inhibitor

SMILES: O=C(NCCN1CCC2(CC1)C(=O)NCN2c1cccc(F)c1)c1ccc2ccccc2c1 [NFOT, N-[2-[1-(3-Fluorophenyl)-4-oxo-1,3,-8-triazaspiro[4,5]dec-8-yl]ethyl]-2-naphthalenecarboxamide]
- Effect on Km (recombinant PLD2 [1]): increase the Km
- Effect on Vmax (recombinant PLD2 [1]): decreasing the Vmax
- Type of inhibition (Lineweaver Burk plot) (recombinant PLD2 [1]): mixed-type inhibition
- Inhibition of PLD2-H158Q, Y165F, L173A, R210/212A, F244N/L245/L246A, S648A and S757A lipase activity (PLD2 mutants [3]; 300 nM): demonstrated resistance
- Inhibition of PLD2-R210A/R212A, F244N/L245/L246A, S648A and S757A lipase activity (PLD2 mutants [3]; range of inhibitor concentrations, Figure 5): partially resistant to inhibition
- Isoform specificity (PLD; ref Lavieri RR et al, J Med Chem, 2010): PLD2 inhibitor
- PLD2 inhibition with increasing concentrations of PIP2 (recombinant PLD2 [4]): enzyme activity was regained back
- Cell invasion of cancer cells [8]: prevents cell invasion

SMILES: O=C(NCCN1CCC2(CC1)C(=O)NCN2c1ccccc1)c1ccc2ccccc2c1 [NOPT, N-[2-(4-oxo-1-phenyl-1,3,8-triazaspiro[4,5]dec-8-yl)ethyl]-2-naphthalenecarboxamide]
- Isoform specificity (PLD; [9]): PLD2 inhibitor
- Tumor metastasis and cell invasion (PLD2): inhibited tumor metastasis and cell invasion

SMILES: C[C@@H](CN1CCC(n2c(=O)[nH]c3cc(Br)ccc32)CC1)NC(=O)[C@@H]1C[C@H]1c1ccccc1 [RBPC, (1R,2R)-N-([S]-1-{4-[5-bromo-2-oxo-2,3-dihydro-1H-benzo(d)imidazol-1-yl]piperidin-1-yl}propan-2-yl)-2-phenylcyclopropanecarboxamide]
- Isoform specificity (PLD; [9]): PLD1 inhibitor
- Inhibition of PLD activity in PLD1 overexpressed samples (PLD1 [7]; Figure 1): did not efficiently inhibit PLD activity
